A selection: hits, their analogues and other compounds. The true share with any hit is near 4%.
MPTP inh – permeability transition pore inhibition | isolated mouse mitochondria, Ca2+ swelling absorbance, 30 min | inhibition, % at 10 µM | actives 1.4% (n = 360,000);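 active = inhibition of 50% or more, scaled per plate between neutral and stimulator controls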;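 note: 0% = DMSO wells given calcium and 100% = 1 mM EGTA wells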
TAAR1 antagonist – human TAAR1 antagonism | CHO RD-HGA16 TAAR1, Fluo-8 calcium fluorescence, antagonist | inhibition, % at 3 µM | actives 1.5% (n = 360,000);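 active = inhibition above a per-plate cutoff, the mean inhibition of test compounds on that plate plus 3 SD, cut at about 49% in these data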;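 note: 0% = DMSO plus EC80 beta-PEA response and 100% = DMSO alone without agonist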
Target sequence (Q96RJ0 whole entry, looked up): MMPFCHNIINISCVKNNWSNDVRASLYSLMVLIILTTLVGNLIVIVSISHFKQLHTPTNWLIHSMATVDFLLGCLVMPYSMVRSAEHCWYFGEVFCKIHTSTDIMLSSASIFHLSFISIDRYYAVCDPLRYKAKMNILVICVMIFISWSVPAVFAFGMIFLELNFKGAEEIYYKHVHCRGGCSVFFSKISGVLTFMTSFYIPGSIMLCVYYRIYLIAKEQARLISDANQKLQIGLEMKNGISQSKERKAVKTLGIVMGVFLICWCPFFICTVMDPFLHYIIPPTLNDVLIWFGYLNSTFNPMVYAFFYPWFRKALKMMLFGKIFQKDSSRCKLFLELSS
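System: CHO RD-HGA16 cells bearing hTAAR1. Reagent: EC80 β-phenethylamine stimulus. Schedule: seeding 17-24 h prior, 75-min 37 °C, 30-min RT dye loading. Signal: Fluo-8 intracellular calcium dye fluorescence, real-time kinetic reads. Read-out: % inhibition from peak post-agonist over basal fluorescence ratio. Benchmarks: vehicle wells and EC80 agonist wells. Replicates: n of 1.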
GPR7 antag – human neuropeptides B/W receptor 1 antagonism; P48145; GPR7-expressing cells, fluorescence antagonist assay; inhibition, % at 4.4 µM; actives 1.1% (n = 290,000); in the data active = inhibition above about 16%, passing the limit was not always enough;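 note: cells stimulated with the agonist NPW; 0% = agonist with vehicle and 100% = vehicle without agonist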
DAGLB inh – blocks human DAGLB lipase activity | Q8NCG7 | actives 0.059% (n = 340,000) | inhibition, % at 5.17 µM | HEK293T DAGLB membrane lysate, EnzChek fluorogenic substrate; in the data active = inhibition above about 34%;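 note: 0% = enzyme with vehicle and 100% = wells lacking enzyme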
TAAR1 agonist – agonists of human TAAR1; Q96RJ0; CHO RD-HGA16 TAAR1, Fluo-8 calcium fluorescence; vehicle wells 0%, saturating PEA agonist 100%; activation, % at 3 µM; actives 0.99% (n = 360,000);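 active = activation above the mean activation of all test compounds in the run plus 3 SD, cut at about 38% in these data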
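Test system: RD-HGA16 (CHO) cells co-expressing Gα16 and hTAAR1 | Doses: Single dose, 3 µM | Schedule: 17-24 h seeding, 75 min 37 °C dye, 30 min RT | Evaluation: % activation from peak over basal fluorescence ratio, DMSO-to-PEA scaled | Technique: Kinetic Fluo-8 calcium fluorescence | Benchmarks: Low control DMSO, high control PEA (EC100)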
TAAR1 ag confirm – confirmation of human TAAR1 agonists | actives 82% (n = 2,400) | CHO RD-HGA16 TAAR1, Fluo-8 calcium fluorescence; scaled: DMSO 0%, maximal phenethylamine 100% | shares compounds with TAAR1 agonist | activation, % at 3 µM;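 active = activation above a cutoff set at the run's mean compound activation plus 3 SD, cut at about 39% in these data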
Ga16 nonsel ag – nonselective agonist in parental cells, TAAR1 agonist counter-screen | actives 50% (n = 2,400) | activation, % at 3 µM | AID 651787 | shares compounds with TAAR1 agonist | CHO-Ga16 parental, Fluo-8 calcium fluorescence; normalized to maximal ATP response, DMSO zero;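 active = activation above the run cutoff, the mean activation over all tested wells plus 3 SD, cut at about 12% in these data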;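 note: 0% = DMSO wells and 100% = maximal ATP response on the peak over basal ratio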
TAAR1 desens – human TAAR1 agonist that also desensitizes the receptor; shares compounds with TAAR1 agonist; CHO RD-HGA16 hTAAR1, Fluo-8 calcium, beta-PEA response inhibition; inhibition, % at 3 µM; actives 46% (n = 2,400); AID 651951;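 active = inhibition above the run cutoff, the mean inhibition of all test compounds plus 3 SD, cut at about 49% in these data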;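 note: beta-PEA stimulus applied at its EC80; loss of beta-PEA calcium signal after compound pretreatment read as receptor desensitization; 0% = DMSO with beta-PEA at EC80 and 100% = DMSO alone without agonist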
Ga16 nonsel ant – nonselective Ga16 antagonist in TAAR1 agonist counter-screen; actives 39% (n = 2,400); shares compounds with TAAR1 agonist; inhibition, % at 3 µM; AID 651952; CHO-Ga16 ATP-induced calcium, Fluo-8 fluorescence;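 active = inhibition above the plate's mean compound inhibition plus 3 SD, computed per plate, cut at about 22% in these data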;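 note: 0% = EC80 ATP with DMSO and 100% = DMSO wells without ATP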
An asterisk follows results filed as active.

What do the screens show for `CCOC(=O)C(NCCc1ccccc1)(NC(C)=O)C(F)(F)F` (centres undefined)?
MPTP inh: 1; GPR7 antag: -5; DAGLB inh: 2; Ga16 nonsel ag: 1; Ga16 nonsel ant: 3

What do the screens show for `O=C(O)/C=C/C(=O)NCc1csc2ccccc12`?
MPTP inh: 0; GPR7 antag: -7; DAGLB inh: -1; Ga16 nonsel ag: 2; Ga16 nonsel ant: 4

How did CC1CCN(C(=O)c2ccc3c(c2NCCO)C(=O)c2ccccc2C3=O)CC1 do in these assays?
MPTP inh: 6; TAAR1 antagonist: 21; GPR7 antag: -4; DAGLB inh: 32; TAAR1 agonist: 48*; TAAR1 ag confirm: 15; Ga16 nonsel ag: 10; TAAR1 desens: 30; Ga16 nonsel ant: 25*

How did CN1C(=O)[C@@]2(O[C@H]3C=CC=CN3C3=C2C(=O)CCC3)c2cccc(Br)c21 do in these assays?
TAAR1 antagonist: -19; TAAR1 agonist: 5

How did CCn1c(=NC(=O)c2ccc(N3C(=O)CCC3=O)cc2)sc2c(OC)ccc(OC)c21 do in these assays?
MPTP inh: -3; TAAR1 antagonist: 47; GPR7 antag: -9; DAGLB inh: 2; TAAR1 agonist: 0

What do the screens show for `CC(=O)c1ccc(NC(=O)C2C3C=CC(C3=C(c3ccccc3)c3ccccc3)C2C(=O)O)cc1` (centres undefined)?
MPTP inh: -2; TAAR1 antagonist: -9; GPR7 antag: -14; DAGLB inh: 6; TAAR1 agonist: 75*; TAAR1 ag confirm: 102*; Ga16 nonsel ag: 71*; TAAR1 desens: 17; Ga16 nonsel ant: 3

Results for COc1ccc(-c2noc(-c3ccccc3C(=O)Nc3cccnc3)n2)cc1OC ?
MPTP inh: 0; TAAR1 antagonist: 14; GPR7 antag: -3; DAGLB inh: 1; TAAR1 agonist: 18

How did COC(=O)c1ccc(NC(=O)Nc2ccc(OC)cc2)cc1 do in these assays?
MPTP inh: 8; TAAR1 antagonist: 14; GPR7 antag: -3; DAGLB inh: -3; TAAR1 agonist: 17

How did O[C@@H](Cc1ccccc1)[C@@H](/C=C/c1ccccc1)NCCc1ccccc1 do in these assays?
TAAR1 antagonist: 36; TAAR1 agonist: 53*; TAAR1 ag confirm: 90*; Ga16 nonsel ag: 18*; TAAR1 desens: 48; Ga16 nonsel ant: 24*

Results for CC1=CC(C)(C)N(C(=O)c2ccc(F)cc2)c2cc3c(cc21)OCO3 ?
MPTP inh: 2; TAAR1 antagonist: 37; GPR7 antag: 7; DAGLB inh: -7; TAAR1 agonist: 59*; TAAR1 ag confirm: 62*; Ga16 nonsel ag: 41*; TAAR1 desens: 46; Ga16 nonsel ant: 34*

Results for O=c1[nH]c(=O)n(-c2ccccc2)c2c1C(C(F)(F)F)(C(F)(F)F)N=C(CCC1CCCCC1)N2 ?
MPTP inh: 6; TAAR1 antagonist: -2; GPR7 antag: 8; DAGLB inh: 1; TAAR1 agonist: 47*; TAAR1 ag confirm: 101*; Ga16 nonsel ag: 70*; TAAR1 desens: 95*; Ga16 nonsel ant: 52*

What do the screens show for `CC1(C(=O)Nc2cnc3ccccc3c2)CCN1C(=O)c1ccccc1CCc1ccccc1` (centres undefined)?
MPTP inh: 0; TAAR1 antagonist: 30; TAAR1 agonist: 0

Results for Cc1cccc(NC(=O)C(=O)NCc2ccc3c(c2)OCO3)c1C ?
MPTP inh: 0; TAAR1 antagonist: 36; GPR7 antag: -5; DAGLB inh: -3; TAAR1 agonist: 56*; TAAR1 ag confirm: 10; Ga16 nonsel ag: 1; TAAR1 desens: 1; Ga16 nonsel ant: -1

Screening data deposited in PubChem BioAssay by several laboratories.
